Insulin prom up: MIN6 insulin promoter up-regulation; MIN6 insulin promoter-GFP reporter, high-content imaging; hits give high values; z-score at 5 µM; 0.3% of 190,000 active;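 active = z-score above 3 at 5 µM with at least 500 cells counted in the well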
MT stabilize HCS: microtubule stabilization, imaging screen. HeLa tubulin immunostaining HCS, 24 h; share of cells brighter than vehicle mean+2SD. % tubulin-high responders, % at 10 µM. 0.83% of 200,000 active. AID 2205;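 active = plate Z-score above 3 for both tubulin-high and condensed-nucleus cell shares, with cell loss under 80%, at 10 µM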;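 note: anti alpha tubulin signal scored within the nucleus-defined area of each cell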
Wee1 degr inh: inhibitors of human Wee1 degradation; HeLa Luc-Wee1K328M stability, luciferase luminescence; 100% = proteasome inhibitor MG132 effect; reporter increase, % at 5 µM; 1.2% of 220,000 active;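 active = activation above the mean of all tested compounds plus 3 SD, set per screening run, cut at about 8.8% in these data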;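 note: cells exposed to compound for 20 h before luminescence read; 0% = DMSO alone and 100% = MG132 at 30 µM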
Target sequence (P30291 whole entry K328M): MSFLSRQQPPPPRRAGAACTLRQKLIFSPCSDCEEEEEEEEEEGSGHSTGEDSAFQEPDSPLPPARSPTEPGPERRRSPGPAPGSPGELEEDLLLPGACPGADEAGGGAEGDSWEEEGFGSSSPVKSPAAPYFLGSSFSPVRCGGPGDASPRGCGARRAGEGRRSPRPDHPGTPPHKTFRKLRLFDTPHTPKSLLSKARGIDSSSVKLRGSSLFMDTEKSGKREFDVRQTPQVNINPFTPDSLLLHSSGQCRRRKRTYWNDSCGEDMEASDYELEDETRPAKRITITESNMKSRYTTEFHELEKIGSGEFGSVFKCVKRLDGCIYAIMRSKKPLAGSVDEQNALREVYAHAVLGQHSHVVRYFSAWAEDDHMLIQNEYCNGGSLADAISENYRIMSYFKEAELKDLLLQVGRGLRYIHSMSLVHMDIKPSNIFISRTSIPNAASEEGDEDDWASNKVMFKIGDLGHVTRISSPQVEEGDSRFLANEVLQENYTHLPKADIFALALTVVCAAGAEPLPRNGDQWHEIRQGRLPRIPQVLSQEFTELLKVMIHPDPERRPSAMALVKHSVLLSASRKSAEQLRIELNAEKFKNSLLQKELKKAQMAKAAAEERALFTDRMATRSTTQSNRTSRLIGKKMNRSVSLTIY
Autophagy HCS: modulators of autophagy; MEF GFP-LC3 puncta imaging; test concentration mostly 10 µM; 0.98% of 190,000 active; calls only at 10 µM (by protocol);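 active = percentage of spot-positive cells more than 3 SD above its plate mean, without a fluorescence outlier flag or 80% toxicity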;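 note: spot-positive cell cutoff set from DMSO-treated cells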
bCat nuc transl: beta-catenin nuclear translocation modulation. 0.3% of 190,000 active. HeLa beta-catenin nuclear translocation, immunofluorescence imaging. nuclear translocation activity, % at 5 µM;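 active = nuclear translocation activity above 50% at 5 µM, with a well cell count of 50 or more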;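 note: per-cell ratio of nuclear to cytoplasmic median beta-catenin stain intensity; plate controls were DMSO negative control for no effect and GSK-3 inhibitor IX positive control for full effect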
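Assay system: human HeLa cells, native beta-catenin; doses: 5 µM primary, 0.02–20 µM confirmation; incubation: compound treatment 24 h, 37°C, 5% CO2; technique: fluorescence imaging of beta-catenin antibody stain plus DAPI; measure: % activation, nuclear-to-cytoplasmic median beta-catenin signal ratio per cell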
* marks the source's active call; other numbers are inactive results; i = inactive; x = no result given; + = active, no number. Only some compounds are listed: those with a hit (about 2.9% of all), similar ones and a draw of the others.

SMILES	Insulin prom up	MT stabilize HCS	Wee1 degr inh	Autophagy HCS	bCat nuc transl
CCCCS(=O)(=O)Nc1ccc(C)cn1	2	1	-1	i	-1
COc1ccc([N+](=O)[O-])cc1N/C(=N/S(=O)(=O)c1ccccc1)c1ccccc1	0	2	2	i	-4
CCCCCSc1nc(O)cc(=O)[nH]1	1.2	3	-2	i	x
Cc1cc(N/N=C/c2ccc([N+](=O)[O-])o2)nc2ccccc12	x	3	-2	+	2
CC(C)Cc1nnc(NC(=O)c2cc(-c3ccccc3)nc3ccccc23)s1	0.62	2	2	i	0
CC(C)Oc1ccc(-c2nn(-c3ccccc3)cc2/C=c2\sc3ncnn3c2=O)cc1	0.15	3	10*	i	x
COc1ccc(Cn2c(=O)c3[nH]cnc3n(-c3ccccc3C)c2=O)cc1	-0.42	x	2	x	73*
O=C(CSc1nnc(-c2ccccc2)o1)OCc1ccccc1	x	2	-2	i	x
O=C(COC(=O)C1CC2C=CC1C2)NCc1ccc(F)cc1 (stereo not given)	x	6	-1	i	-2
CCCOc1ccc(/C=N\NC(=O)CCc2n[nH]c(=O)[nH]c2=O)cc1OC	-0.25	2	9.6*	i	-5
CCOc1ccc(C(=O)c2cc([N+](=O)[O-])ccc2N2CCOCC2)cc1	-3.5	15*	0	i	37
COc1ccc(/C=C2\SC(=S)N(CC(=O)N3CCN(C)CC3)C2=O)cc1	0.24	x	-1	x	0
Cc1cc(C)c2c3c(sc2n1)C(=O)N(c1ccccc1C)CC(=O)N3	-0.49	x	9.5*	x	2
CCOC(=O)c1c(NC(=O)CSc2nc(C)cc(C)c2C#N)sc(C(C)=O)c1C	-0.95	9	0	+	-1
O=C(Cc1ccc(Br)cc1)NC1CCSC1=O (stereo not given)	x	4	2	i	0
COC(=O)c1ccc(NC(=O)CCN2CCN(c3ccccc3)CC2)cc1	-0.38	6	-1	+	-5
COc1ccc(NC(=O)C2CCCN2C(=O)OC(C)(C)C)cc1 (stereo not given)	0.43	3	0	i	2
O=c1oc2ccc3ccccc3c2cc1-c1nnc(-c2ccccc2)o1	x	6	-1	i	0
C/C(=N\NC(=O)c1cc(-c2cccs2)nc2ccccc12)c1ccccn1	-6.2	4	-1	+	-2
CN(C(=O)CC1C(=O)NCCN1Cc1ccc(F)c(F)c1)C1CCOCC1 (stereo not given)	x	3	-4	i	-2
CC(C)Cc1nnc(NC(=O)c2cc(-c3ccncc3)nc3ccccc23)s1	-0.36	x	9.2*	x	2
COc1ccc(C(=O)c2cc([N+](=O)[O-])ccc2N2CCOCC2)cc1	-2.6	7	-1	i	57*
CCCc1nc2oc3ccccc3c(=O)c2c(=O)n1-c1ccc(C)cc1	-0.45	x	10.0*	x	-1
Cc1cccc(N2CCN(C(=O)c3ccc4nc[nH]c4c3)CC2)c1C	0.33	2	-2	i	0
COc1ccc(/C=N/NC(=O)CN2CCSCC2)cc1C	0.5	2	0	i	0
SMILES	Insulin prom up	MT stabilize HCS	Wee1 degr inh	Autophagy HCS	bCat nuc transl
COC(=O)c1ccc(C(=O)N2CCCC(CNC(=O)c3ccccc3Cl)C2)cc1 (stereo not given)	-0.14	3	4	i	0
COc1ccc(/C=C2\CCOC2=O)cc1	1.1	4	-2	i	-5
CCc1nc2oc3ccccc3c(=O)c2c(=O)n1-c1ccc(C)cc1	0.29	x	3	x	1
COc1ccc(N(CC(=O)N/N=C/c2ccco2)S(=O)(=O)c2ccccc2)cc1	0.31	2	1	i	-2
COc1cccc(S(=O)(=O)NCc2ccc(C(=O)Nc3ccc(Cl)c(Cl)c3)cc2)c1	3.1*	2	4	i	-2
O=C(Nc1ccon1)c1cccc(S(=O)(=O)N2CCCCC2)c1	3.5*	3	-2	i	-5
O=C(CSc1n[nH]c(-c2ccccc2O)n1)N1CCCc2ccccc21	-0.1	48*	5	i	-1
Cc1ccc(C(=O)c2cc([N+](=O)[O-])ccc2N2CCCCC2)c(C)c1	-1.3	6	1	i	59*
CCOC(=O)C(=CNc1ccc(Oc2cncc(Cl)c2)nc1)C(=O)OCC	-0.07	x	4	x	0
COc1ccc2nc(SCCC(=O)O)cc(C)c2c1	0.19	x	1	x	0
